From publication PMC11908206 (bioRxiv, 2025)

Legend:
[1] = test system: ApcQ1405X small intestinal organoids; test: Organoid viability; type: cell-based, mouse; conditions: 250nM
Procedure, shortened: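 Mouse ApcQ1405X small-intestinal organoids plated at high density in Matrigel, two wells per condition, in EN medium (EGF 40 ng/ml, LDN 50 nM) containing DMSO or 250 nM compound. Medium changed every 2 days. Every 4 days, alamarBlue added to one well and fluorescence read; the other well passaged 1:2 into the same condition. Run for 20 days; n = 3, mean with SEM.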

[2] = test system: OVCAR4 cells; test: Colony forming assay, OVCAR4; type: cell-based, human
[3] = test system: Apc^Q1405X small intestinal organoids; test: RNA-seq and GSEA of ApcQ1405X small intestinal organoids; type: cell-based, mouse; conditions: 250nM G007-LK or 500nM TDI-012804, 3 days; for transcriptional response (RNA-seq), Tnks1 KO: ApcQ1405X/Tnks1 KO organoids; for transcriptional response (RNA-seq), Tnks1 WT: ApcQ1405X/Tnks1 WT organoids
Procedure, shortened: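 Organoids plated at one six-well per condition in EN medium (basal Advanced DMEM/F12 with EGF 40 ng/ml and LDN 50 nM). Medium contained DMSO or test compound at 250 nM or 500 nM, then harvested for RNA isolation and sequencing.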

[4] = test system: ApcQ1405X small intestinal organoids; test: Organoid viability; type: cell-based, mouse; conditions: all Tnks1 genotypes, 6 days
[5] = target: PARP1 (Homo sapiens, UniProt P09874); test: PARP1 inhibition; type: biochemical; conditions: Fig. S9
[6] = test system: AXIN1 in SW403 cells; test: Western blot of AXIN1 in SW403 cells; type: cell-based, human; conditions: SW403 (8p heterozygous), 250nM, 24h
Procedure, shortened: (§1)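 Cells grown in RPMI-1640 with 10% FBS; 700,000 per well seeded and allowed to adhere 24h. Exposed to 250 nM compound for 24h, then lysed in RIPA buffer on ice for 20 min and cleared at 15,000 rpm for 10 min. 20 µg protein per lane probed for AXIN1; band intensity quantified.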

[7] = test system: ApcQ1405X/KrasG12D/p53Q97X small intestinal organoids; test: Organoid viability; type: cell-based, mouse; conditions: six days
[8] = test system: AXIN1 in H23 cells; test: Western blot of AXIN1 in H23 cells; type: cell-based, human; conditions: 8p diploid H23, 250nM, 24h
Procedure, shortened: as §1

[9] = target: PARP2 (Homo sapiens, UniProt Q9UGN5); test: PARP2 inhibition; type: biochemical; conditions: Fig. S9
[10] = test system: H23 cells; test: Colony forming assay, H23; type: cell-based, human
[11] = test system: TNKS2^WT, TNKS2^L1136Y and TNKS1 SAM-PARP domains; test: In vitro PARylation assay with purified SAM-PARP domains; type: biochemical
[12] = test system: AXIN1 in TNKS1^KO DLD1 cells; type: cell-based; conditions: 24h
[13] = test system: AXIN1 in DLD1 cells; test: Western blot of endogenous AXIN1 in TNKS1 isogenic DLD1 cells; type: cell-based; conditions: 500nM or 250nM, 24h
Procedure, shortened: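 DLD1 TNKS1-edited clones made by Cas9 and TNKS1 sgRNA transduction with drug selection, then single-cell cloning by limiting dilution. For blotting, 700,000 cells/well were allowed to adhere 24h and treated with compound for 24h. Lysis in RIPA buffer on ice for 20 min; 20 µg protein per sample blotted for AXIN1; band intensity quantified.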

[14] = test system: TOPFlash reporter in DLD1 cells; test: TOPFlash WNT transcriptional reporter in TNKS1 isogenic DLD1 cells; type: cell-based; conditions: Homo sapiens, DLD-1, read-out: TOP-Flash reporter EC50
[15] = test system: ApcQ1405X/KrasG13D/p53Q97X small intestinal organoids; test: Organoid viability; type: cell-based, mouse; conditions: six days
[16] = target: T1, PARP3 (Homo sapiens, UniProt Q9Y6F1); test: PARP3 inhibition; type: biochemical; conditions: Fig. S9
T1 sequence (Q9Y6F1 1-533): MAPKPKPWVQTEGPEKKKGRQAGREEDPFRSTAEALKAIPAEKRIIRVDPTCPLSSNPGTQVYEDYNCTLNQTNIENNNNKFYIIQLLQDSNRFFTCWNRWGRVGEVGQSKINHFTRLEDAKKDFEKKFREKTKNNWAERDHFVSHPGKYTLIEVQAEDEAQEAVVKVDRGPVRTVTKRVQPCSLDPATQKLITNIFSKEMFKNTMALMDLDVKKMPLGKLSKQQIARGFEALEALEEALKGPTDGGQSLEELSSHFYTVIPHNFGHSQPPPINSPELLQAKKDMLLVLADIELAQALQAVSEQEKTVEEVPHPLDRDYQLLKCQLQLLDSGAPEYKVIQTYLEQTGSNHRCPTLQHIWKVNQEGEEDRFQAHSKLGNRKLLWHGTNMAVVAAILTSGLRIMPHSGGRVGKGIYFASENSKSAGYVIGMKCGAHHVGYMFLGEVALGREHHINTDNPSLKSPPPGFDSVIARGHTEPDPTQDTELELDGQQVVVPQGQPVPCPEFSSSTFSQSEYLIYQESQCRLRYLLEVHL

Sequence of PARP2 (Q9UGN5 whole entry, species assumed): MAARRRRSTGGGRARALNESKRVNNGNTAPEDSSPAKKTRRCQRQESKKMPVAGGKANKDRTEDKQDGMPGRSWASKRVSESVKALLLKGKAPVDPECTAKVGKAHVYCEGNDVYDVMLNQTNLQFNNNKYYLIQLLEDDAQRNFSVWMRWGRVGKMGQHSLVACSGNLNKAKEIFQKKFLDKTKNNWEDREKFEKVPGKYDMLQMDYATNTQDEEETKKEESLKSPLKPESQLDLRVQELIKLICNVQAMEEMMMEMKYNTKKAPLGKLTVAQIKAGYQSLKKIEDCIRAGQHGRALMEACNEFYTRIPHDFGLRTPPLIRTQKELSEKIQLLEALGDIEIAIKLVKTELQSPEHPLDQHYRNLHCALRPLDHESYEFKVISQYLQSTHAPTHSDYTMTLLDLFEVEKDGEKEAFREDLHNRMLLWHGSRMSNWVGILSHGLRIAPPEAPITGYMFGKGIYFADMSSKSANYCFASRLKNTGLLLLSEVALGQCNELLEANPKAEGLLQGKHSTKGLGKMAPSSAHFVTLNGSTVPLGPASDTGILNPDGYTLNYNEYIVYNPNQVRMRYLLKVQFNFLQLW
Sequence of PARP1 (P09874 whole entry, species assumed): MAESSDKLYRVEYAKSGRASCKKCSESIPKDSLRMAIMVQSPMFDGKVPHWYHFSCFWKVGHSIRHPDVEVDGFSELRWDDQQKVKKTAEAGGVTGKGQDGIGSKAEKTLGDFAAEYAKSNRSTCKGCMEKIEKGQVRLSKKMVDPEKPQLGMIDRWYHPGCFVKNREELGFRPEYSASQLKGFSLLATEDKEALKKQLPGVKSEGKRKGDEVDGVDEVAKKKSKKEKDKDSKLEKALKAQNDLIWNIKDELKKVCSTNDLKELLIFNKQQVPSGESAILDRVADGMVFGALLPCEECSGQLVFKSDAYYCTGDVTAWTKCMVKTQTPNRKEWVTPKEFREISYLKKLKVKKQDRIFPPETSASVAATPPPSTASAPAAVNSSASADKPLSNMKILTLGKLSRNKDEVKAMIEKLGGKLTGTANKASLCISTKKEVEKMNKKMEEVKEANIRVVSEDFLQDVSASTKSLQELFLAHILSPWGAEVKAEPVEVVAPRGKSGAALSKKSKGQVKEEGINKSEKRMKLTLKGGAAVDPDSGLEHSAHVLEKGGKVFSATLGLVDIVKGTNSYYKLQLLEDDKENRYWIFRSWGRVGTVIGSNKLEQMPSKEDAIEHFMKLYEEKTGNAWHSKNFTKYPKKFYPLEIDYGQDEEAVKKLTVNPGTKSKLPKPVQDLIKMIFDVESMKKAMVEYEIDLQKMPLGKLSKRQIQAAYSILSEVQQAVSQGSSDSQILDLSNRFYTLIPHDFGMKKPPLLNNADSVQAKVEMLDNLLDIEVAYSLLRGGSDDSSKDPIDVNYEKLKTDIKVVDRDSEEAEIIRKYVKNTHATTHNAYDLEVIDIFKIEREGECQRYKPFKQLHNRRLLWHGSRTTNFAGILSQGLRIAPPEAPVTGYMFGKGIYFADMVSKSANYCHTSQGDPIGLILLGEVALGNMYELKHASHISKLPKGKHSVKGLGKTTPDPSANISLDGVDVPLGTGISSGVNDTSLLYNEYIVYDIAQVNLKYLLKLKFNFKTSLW

With `CS(=O)(=O)c1ccc(-c2nnc(/C=C/c3nnc(-c4ccc(C#N)cc4)o3)n2-c2ccccc2Cl)nc1` [G007-LK, reference compound] the “organoid growth over 20 days” value ([1]; ApcQ1405X organoids) was “robust suppression of organoid growth”, the “colony formation, OVCAR4” value ([2]; OVCAR4, 250nM, with or without Palbociclib) was “sensitive” and the “transcriptional response (RNA-seq), Tnks1 KO” value [3] was “broad transcriptional changes”. The “transcriptional response (RNA-seq), Tnks1 WT” value [3] was “broad transcriptional changes” and the “organoid proliferation (organoid area and AlamarBlue)” value [4] was “robust suppression of proliferation across all Tnks1 genotypes”.
With `COc1cc(-c2ccccc2)ncc1C(=O)Nc1ccc2c(=O)[nH]c(-c3ccc(C(C)(C)O)cc3)nc2c1` [TDI-012804, COC1=C(C=NC(=C1)C1=CC=CC=C1)C(=O)NC1=CC=C2C(=O)NC(=NC2=C1)C1=CC=C(C=C1)C(C)(C)O] the “inhibition of PARP1” value [5] was “no inhibition”, the “AXIN1 protein (western blot), SW403” value [6] was “induced AXIN1 stabilization to similar levels as the pan-TNKS inhibitor G007-LK” and the “organoid proliferation over 20 days, Tnks1 HET” value ([1]; ApcQ1405X Tnks1 HET organoids) was “significant reduction in proliferation”. The “organoid proliferation over 20 days, Tnks1 KO” value ([1]; ApcQ1405X Tnks1 KO organoids) was “significant reduction in proliferation”, the “toxicity to Tnks1 KO compared to Tnks1 WT AKP-G12D organoids” value [7] was “selectively toxic” and the “AXIN1 protein (western blot), H23” value [8] was “did not induce AXIN1 stabilization”. The “inhibition of PARP2” value [9] was “no inhibition”, the “colony formation, H23” value ([10]; 8p diploid H23, 250nM) was “nor suppress colony formation” and the “colony formation, H23 with suppression of TNKS1” value ([10]; H23 shTNKS1, 250nM, further enhanced with Palbociclib) was “significant sensitization”. For the same molecule, the “effect of L1136Y mutation on potency against TNKS2” value [11] was “significantly reduced the potency”, the “AXIN1 protein (western blot), TNKS1 KO” value ([12]; TNKS1 KO DLD1, 250nM) was “increased AXIN1 protein” and the “AXIN1 protein (western blot), TNKS1 KO/TNKS2 WT” value ([12]; TNKS1 KO DLD1 expressing TNKS2 WT cDNA, 250nM) was “increased AXIN1 protein”. The “endogenous AXIN1 protein (western blot), TNKS1 HET” value ([13]; DLD1 TNKS1 HET) was “marked stabilization”, the “endogenous AXIN1 protein (western blot), TNKS1 KO” value ([13]; DLD1 TNKS1 KO) was “marked stabilization” and the “endogenous AXIN1 protein (western blot), TNKS1 diploid” value ([13]; DLD1 TNKS1 diploid controls) was “minimal increase”. For the same molecule, the “colony formation, OVCAR4 TNKS1-depleted” value ([2]; OVCAR4 shTNKS1, 250nM) was “significantly reduced”, the EC50 [14] was less than 0.1 µM and the “toxicity to Tnks1 KO compared to Tnks1 WT AKP-G13D organoids” value [15] was “selectively toxic”. For the same molecule, the “transcriptional response (RNA-seq), Tnks1 KO” value [3] was “near-identical overall transcriptional response to G007-LK treated cultures”, the “transcriptional response (RNA-seq), Tnks1 WT” value [3] was “no significant gene expression changes” and the “inhibition of PARP3” value [16] was “no inhibition”.
